In the library only some 3% were active in any assay of this set; here they are far more common.
SENP6 block: inhibitors of human SENP6 protease; Q9GZR1; Recombinant SENP6 catalytic domain, aminoluciferin luminescence; inhibition, % at 10 µM; 330,000 compounds, 1.8% hits; AID 2599;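 active means inhibition above about 50% at the single tested dose, limit read from the data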;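 further: plate controls were DMSO wells with enzyme for no effect and DMSO wells lacking enzyme for full effect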
SENP7 block: inhibitors of human SENP7 protease; recombinant SENP7, Z-RLRGG-aminoluciferin luminescence, 40 min; 330,000 compounds, 1.5% hits; inhibition, % at 5 µM;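 active means inhibition above about 50% at the single test dose, limit read from the data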;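 further: plate controls were DMSO with enzyme for no effect and no enzyme buffer wells for full effect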
SENP8 block-1: inhibitors of human SENP8 protease | Q96LD8 | recombinant SENP8, Nedd8 substrate fluorescence | inhibition, % at 20 µM | 360,000 compounds, 0.64% hits | AID 602440; in the data active means inhibition mostly above about 40%, no sharp cut-off; inactive means mostly below about 27%
Target sequence (Q96LD8 whole entry, looked up): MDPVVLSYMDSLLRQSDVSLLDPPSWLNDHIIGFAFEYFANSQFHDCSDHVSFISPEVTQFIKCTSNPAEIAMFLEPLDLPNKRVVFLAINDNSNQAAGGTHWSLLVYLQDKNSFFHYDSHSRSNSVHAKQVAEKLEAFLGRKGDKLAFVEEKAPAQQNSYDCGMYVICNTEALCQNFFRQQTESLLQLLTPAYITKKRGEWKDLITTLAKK
SENP8 block-2: blocks the human protease SENP8 | purified SENP8, Z-RLRGG-aminoluciferin cleavage, luminescence | inhibition, % at 10 µM | 330,000 compounds, 1.2% hits | AID 2540; in the data active means inhibition above about 50%
UBC13 polyUb: human UBC13 polyubiquitination inhibition; inhibition, % at 20 µM; AID 485273; 330,000 compounds, 0.47% hits; UBC13 polyubiquitin chain formation, TR-FRET; in the data active means inhibition above about 45%, passing the limit was not always enough
Target sequence (P61088 whole entry, looked up): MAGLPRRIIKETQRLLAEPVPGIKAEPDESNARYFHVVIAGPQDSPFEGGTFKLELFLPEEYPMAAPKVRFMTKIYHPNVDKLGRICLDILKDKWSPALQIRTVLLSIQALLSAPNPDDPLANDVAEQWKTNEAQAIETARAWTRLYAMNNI
Apaf-1 inh: human Apaf-1 inhibition; 330,000 compounds, 0.71% hits; reconstituted apoptosome caspase-3 activity, DEVD-Rh110 fluorescence; inhibition, % at 20 µM; O14727; active means inhibition of at least 40% at 20 µM;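 further: plate controls were DMSO wells for no effect and DEVD-CHO caspase inhibitor wells for full effect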
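Material: biochemical Apaf-1 apoptosome reconstitution. Medium: Hepes buffer, pH 7.5. Also added: cytochrome c activation, bis-DEVD rhodamine 110 substrate. Timing: 30 min compound preincubation, 50 min activation, room temperature. Measured by: rhodamine 110 fluorescence at Ex 480/Em 540 nm.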
SENP8 conf: confirmation of human SENP8 protease inhibitors. 6,200 compounds, 40% hits. inhibition, % at 12.5 µM. shares compounds with SENP7 block. Recombinant SENP8, Z-RLRGG-aminoluciferin luminescence, 60 min;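 active means mean inhibition across replicates above about 50%, limit read from the data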
SENP6 confirm: confirmation of human SENP6 protease inhibitors | shares compounds with SENP7 block | 6,200 compounds, 58% hits | inhibition, % at 12.5 µM | AID 488915 | recombinant SENP6, Z-RLRGG-aminoluciferin luminescence
SENP7 conf: human SENP7 inhibition, confirmed; inhibition, % at 12.5 µM; 6,200 compounds, 69% hits; recombinant SENP7, Z-RLRGG-aminoluciferin luminescence, 40 min; shares compounds with SENP7 block
Casp3 select: caspase-3 inhibition (SENP selectivity assay) | shares compounds with SENP7 block | purified caspase-3, Z-DEVD-aminoluciferin luminescence, 60 min | inhibition, % at 12.5 µM | AID 488918 | 6,200 compounds, 60% hits;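 active means mean inhibition above about 50%, limit read from the data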;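 further: plate controls were enzyme with DMSO for no effect and wells without caspase-3 for full effect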
Target sequence (P42574 28-227 limits assumed): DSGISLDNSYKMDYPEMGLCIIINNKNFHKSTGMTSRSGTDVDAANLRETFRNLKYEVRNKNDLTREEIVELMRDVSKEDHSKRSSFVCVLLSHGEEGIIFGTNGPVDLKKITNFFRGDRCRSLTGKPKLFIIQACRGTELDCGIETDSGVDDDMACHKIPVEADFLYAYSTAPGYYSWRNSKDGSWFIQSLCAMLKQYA
SENP luc ctr: luminescence interference (SENP counter-screen); shares compounds with SENP7 block; Pre-incubated SENP8/Z-RLRGG-aminoluciferin, luciferase luminescence interference; inhibition, % at 12.5 µM; 6,200 compounds, 39% hits; AID 488919;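 active means mean inhibition above about 50% when retested at one dose, limit read from the data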;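 further: plate controls were DMSO wells with completed reaction for no effect and substrate without enzyme for full effect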
* hit, by the source's call; x = not tested or not shown.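 How the source made its calls, unless noted: active means mean inhibition above about 50% in the one-dose retest (limit read from the data); inactive means the rest.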

SMILES	SENP6 block	SENP7 block	SENP8 block-1	SENP8 block-2	UBC13 polyUb	Apaf-1 inh	SENP8 conf	SENP6 confirm	SENP7 conf	Casp3 select	SENP luc ctr
COc1ccc(NC(=O)Cn2cnc3sc(C)c(S(=O)(=O)N4CCOCC4)c3c2=O)cc1Cl	-4	8	7	3	-2	5	x	x	x	x	x
Fc1ccc(/C=C/c2nnc(-c3cccs3)o2)cc1	61*	67*	-409	20	-12	1	0	0	15	27	12
Cc1ccc(CN2C(=O)C(C)Nc3ncnc(N4CCN(c5ccccn5)CC4)c32)cc1 (centres undefined)	-14	-3	-26	4	-13	14	x	x	x	x	x
Cc1ccc(C(=O)N2CCC(C(=O)c3ccc(F)cc3)CC2)cc1	x	x	19	x	x	x	x	x	x	x	x
O=C(Nc1ccon1)c1cc2c(s1)CCCC2	89*	93*	10	84*	2	-16	8	90*	100*	92*	63*
COC(=O)c1ccc(OCC(=O)c2ccccc2)cc1	35	57*	14	26	6	1	52*	51*	84*	73*	62*
Cc1cc(C)n(CC(O)Cn2c3ccccc3c3ccccc32)n1 (centres undefined)	-18	7	-9	2	10	11	x	x	x	x	x
Cn1cccc1C(=O)C(=O)Nc1ccc(F)c(F)c1	89*	83*	8	80*	-4	13	43	39	77*	53*	42
CC(=O)c1ccc(N2CCN(S(=O)(=O)c3c(C)[nH]c(C)c3C(=O)N3CCCCC3)CC2)cc1	-10	41	-143	-5	-14	3	x	x	x	x	x
Cc1sc2c(c1C)CN(C(C)(C)C)CN2C(=O)c1ccccc1	30	1	-31	7	12	4	x	x	x	x	x
CCOCC(=O)Nc1nc2ccc(OCC)cc2s1	71*	63*	8	37	5	-6	56*	51*	81*	79*	62*
O=C(NCC1CCCO1)c1ccccc1OCc1ccc(Cl)cc1 (centres undefined)	-2	-2	9	8	5	8	x	x	x	x	x
O=C(Nc1ccc(-c2nc3cccnc3s2)cc1)c1ccco1	93*	89*	-385	86*	-1	12	75*	91*	99*	79*	22
CC(=O)Nc1nnc(Cc2c[nH]c3ccccc23)s1	0	2	17	8	8	-13	x	x	x	x	x
CCOc1ccc(N2C(=O)CCC2=O)cc1	-17	1	27	-7	3	0	x	x	x	x	x
COc1cccc(NC(=O)C(=S)NC2CCCCC2)c1	-26	52*	19	10	-5	15	59*	65*	84*	48	33
Cc1nc(Nc2nc3ccccc3o2)nc(C)c1C	58*	63*	13	47	9	-6	8	52*	87*	80*	20
CCCC1CCC(c2ccc(OCC)cc2)=CC1=O (centres undefined)	65*	28	6	42	3	2	20	24	71*	34	39
COc1ccccc1/C=N\NC(=O)c1ccc(COc2ccc(C)c(C)c2)o1	-2	3	-10	-2	1	-5	x	x	x	x	x
Cc1ccc2nc(NC(=O)CCCc3nc4ccccc4s3)sc2c1	17	9	3	6	2	17	x	x	x	x	x
CC(=O)Nc1ccc(C(=O)Nc2ccc3c(c2)OCO3)cc1	-7	7	1	-6	-11	-13	x	x	x	x	x
NC(=O)c1ccc(NC(=O)c2ccc3c(c2)OCO3)cc1	9	46	12	0	-4	-10	x	x	x	x	x
CC1CCCCC1NC(=O)CCCCn1c(=O)[nH]c2ccsc2c1=O (centres undefined)	7	-1	11	-1	11	-3	x	x	x	x	x
CN(C)/C=C/C(=O)c1ccc(Oc2ncccn2)cc1	-7	-6	1	-9	-19	-2	x	x	x	x	x
Cc1nc(C)c(-c2csc(Nc3ncccc3C)n2)s1	67*	59*	5	61*	-3	11	52*	60*	86*	50	25
SMILES	SENP6 block	SENP7 block	SENP8 block-1	SENP8 block-2	UBC13 polyUb	Apaf-1 inh	SENP8 conf	SENP6 confirm	SENP7 conf	Casp3 select	SENP luc ctr
Nc1ccc(-c2nc3cc(N)ccc3s2)cc1	75*	90*	-429	84*	-5	-20	93*	93*	100*	90*	90*
CCOCC(=O)Nc1nc2ccc(C)cc2s1	49	60*	9	42	-1	-12	30	31	75*	72*	55*
Cc1[nH]n(C(N)=S)c(=O)c1N=Nc1cc(-c2ccc(Br)cc2)[nH]n1	69*	18	30	55*	-15	19	-7	1	-6	-4	12
O=C(CN(C1CCCCC1)S(=O)(=O)c1ccccc1)NCC1CCCO1 (centres undefined)	-16	-4	9	0	-1	6	x	x	x	x	x
CCCSc1nnc(NC(=O)c2ccco2)s1	-23	-4	-26	-13	-18	4	x	x	x	x	x
Cc1ccc2cccc(N)c2n1	52*	55*	-6	-2	-22	8	-2	5	5	11	8
Cc1ccc(NC(=O)CS(=O)CC(=O)Nc2cnc3ccccc3c2)cc1Cl (centres undefined)	6	1	11	1	28	10	x	x	x	x	x
Nc1nonc1C(=O)NCCNS(=O)(=O)c1ccc(Br)cc1	-31	90*	9	-4	3	0	-4	2	8	6	-2
COc1ccc(CNC(=O)C(C)c2ccc([N+](=O)[O-])cc2)cc1 (centres undefined)	-12	-3	10	-5	-4	5	x	x	x	x	x
O=C(Nc1ccc(N2CCCCC2)cc1)c1ccccn1	101*	100*	1	95*	1	3	95*	98*	103*	98*	76*
Oc1[nH]c2ccccc2c1N=Nc1cccc(Cl)c1	36	64*	24	47	-5	25	-20	-2	14	8	-5
CC1CCCCN1CCNC(=O)c1ccc2c(=O)n(CCc3ccccc3)c(=O)[nH]c2c1 (centres undefined)	-16	-8	-268	-2	21	33	x	x	x	x	x

Assay outcomes deposited in PubChem BioAssay by Sanford-Burnham Center for Chemical Genomics.
